In paper PMC7935732 (Targeted Oncology, 2021):
Entries after “also recorded” stand apart in the source; their conditions may differ. Marks after values point to notes of the source that are not given here.

What was measured:
[1] = test system: breast cancer; conditions: larger population, including MONARCH plus; cited from earlier work
[2] = Plasma pharmacokinetics, LC-MS/MS, non-compartmental analysis; type: in vivo, human; conditions: for CL/F / RAUC (accumulation ratio for AUC0–12): abemaciclib, geometric mean (% CV); for half-life / Cmax / AUC(0-inf) / AUC(0-t) / Vd/F: human, plasma; for Cmax: Mean abemaciclib Cmax
Method in brief: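 Oral test compound, 150 or 200 mg. Plasma was sampled at 1–72 h after a single dose (Cycle 1 Day 1) and at 1–24 h after twice-daily dosing (Day 31), with doses held during sampling. Parent and two major active metabolites were measured by validated LC-MS/MS. Non-compartmental analysis; total active analytes summed. RAUC compares steady-state AUC0–12 with single-dose values. Descriptive statistics by dose.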

[3] = test system: CDK 4; conditions: in vitro; cited from earlier work
[4] = test system: patients with advanced solid tumors; conditions: given twice daily on a continuous schedule (every 12 h); mainly Caucasian patients; cited from earlier work
[5] = test system: advanced and/or metastatic cancers; assay: Antitumor activity; type: in vivo, human
[6] = Breast cancer treated population, 150 mg (n1 = 10)
[7] = Breast cancer treated population, 200 mg (n1 = 11)
[8] = Breast cancer treated population, Total (n1 = 21)
[9] = Overall population, 150 mg (n = 12)
[10] = Overall population, 200 mg (n = 13)
[11] = Overall population, Total (n = 25)

CCN1CCN(Cc2ccc(Nc3ncc(F)c(-c4cc(F)c5nc(C)n(C(C)C)c5c4)n3)nc2)CC1 [abemaciclib]
Incidence of embolism [1]: less than 5%
CL/F ([2]; single oral dose 150 mg (C1D1), N 12): 22.1 (63) L/h
CL/F ([2]; single oral dose 200 mg (C1D1), N 13): 26.4 (74) L/h
RAUC (accumulation ratio for AUC0–12) ([2]; steady state (C1D31) 150 mg every 12 h, n = 5): 1.57 (106)^b
RAUC (accumulation ratio for AUC0–12) ([2]; steady state (C1D31) 200 mg every 12 h, N 10): 2.10 (69)
half-life ([2]; oral, 200 mg): ~24 h
Cmax ([2]; oral, 200 mg, after multiple doses of 150 or 200 mg): 260 to 320 ng/mL
Cmax ([2]; oral, after a single dose): 200 ng/mL
AUC(0-inf) ([2]; po, 150 mg): 6790 ng·h/mL
AUC(0-t) ([2]; po, 150 mg): 1700 ng·h/mL
Vd/F ([2]; po, 150 mg): 767 L
half-life ([2]; po, 150 mg): 22.4 h
AUC(0-inf) ([2]; po, 200 mg): 7580 ng·h/mL
AUC(0-t) ([2]; po, 200 mg): 1740 ng·h/mL
Vd/F ([2]; po, 200 mg): 955 L
half-life ([2]; po, 200 mg): 22.8 h
Greater potency against CDK 4 than against CDK 6 [3]: 14 times
Maximum tolerated dose (MTD) [4]: 200 mg
Confirmed responder ([5]; 150 mg cohort): 1
Patients achieving PR ([5]; 1 patient in each dose cohort): 2 patients
Best overall response: Complete response (CR) [5, 6]: 0 n (%)
Best overall response: Partial response (PR) [5, 6]: 1 (10.0) n (%)
Best overall response: Progressive disease (PD) [5, 6]: 2 (20.0) n (%)
Disease control rate (CR+PR+SD) [5, 6]: 7 (70.0) n (%)
Overall response rate (CR+PR) [5, 6]: 1 (10.0) n (%)
Best overall response: Complete response (CR) [5, 7]: 0 n (%)
Best overall response: Partial response (PR) [5, 7]: 1 (9.1) n (%)
Best overall response: Progressive disease (PD) [5, 7]: 1 (9.1) n (%)
Disease control rate (CR+PR+SD) [5, 7]: 9 (81.8) n (%)
Overall response rate (CR+PR) [5, 7]: 1 (9.1) n (%)
Best overall response: Complete response (CR) [5, 8]: 0 n (%)
Best overall response: Partial response (PR) [5, 8]: 2 (9.5) n (%)
Best overall response: Progressive disease (PD) [5, 8]: 3 (14.3) n (%)
Disease control rate (CR+PR+SD) [5, 8]: 16 (76.2) n (%)
Overall response rate (CR+PR) [5, 8]: 2 (9.5) n (%)
Best overall response: Complete response (CR) [5, 9]: 0 n (%)
Best overall response: Partial response (PR) [5, 9]: 1 (8.3) n (%)
Best overall response: Progressive disease (PD) [5, 9]: 2 (16.7) n (%)
Disease control rate (CR+PR+SD) [5, 9]: 8 (66.7) n (%)
Overall response rate (CR+PR) [5, 9]: 1 (8.3) n (%)
Best overall response: Complete response (CR) [5, 10]: 0 n (%)
Best overall response: Partial response (PR) [5, 10]: 1 (7.7) n (%)
Best overall response: Progressive disease (PD) [5, 10]: 2 (15.4) n (%)
Disease control rate (CR+PR+SD) [5, 10]: 9 (69.2) n (%)
Overall response rate (CR+PR) [5, 10]: 1 (7.7) n (%)
Best overall response: Complete response (CR) [5, 11]: 0 n (%)
Best overall response: Partial response (PR) [5, 11]: 2 (8.0) n (%)
Best overall response: Progressive disease (PD) [5, 11]: 4 (16.0) n (%)
Disease control rate (CR+PR+SD) [5, 11]: 17 (68.0) n (%)
Overall response rate (CR+PR) [5, 11]: 2 (8.0) n (%)
Complete response (CR) ([5]; all treated patients (n = 25)): No complete response was observed; also recorded: no CR was observed
Disease control rate (DCR) ([5]; all treated patients (n = 25)): 68%
Patients achieving partial response (PR) ([5]; all treated patients (n = 25)): 8%
